The source of these data is the array DNA melting data of Ke et al. (doi:10.1101/2024.01.08.574731).

A short description of series [1]: melting temperature; fluorescence melt of hairpins on a sequencing array, two-state fit, raised by 9.35 °C to match UV melts. To be noted: sodium 0.088 M. The essentials:
(§1)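 Hairpins were imaged by Cy3 fluorescence on a sequenced MiSeq flow cell with annealed Cy3 and quencher oligos, in 50 mM Na-HEPES pH 8.0, 25 mM NaCl, in 2.5 °C steps up to 60 °C. Bootstrapped two-state fits of normalised signals gave melting temperature and folding enthalpy. Four replicates were combined by inverse variance, and fitted temperatures were raised by 9.35 °C to match UV melts.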

Series [2] in a line: folding enthalpy; higher = less favourable; fluorescence melt of hairpins on a sequencing array, two-state fit. The following applies: sodium 0.088 M. The procedure, abridged:
as §1

With GGTTAGTCGAAAGACACC (((..(((....)))))), the Tm in series [1] was found to be 35.5 °C. For the same sequence, in series [2], the folding enthalpy was -17.2 kcal/mol.
Taken in the same sequence, the figures for GGTGGAGCGAAAGCTACC (((..(((....)))))) were 44.1 °C and -13.7 kcal/mol.
In the case of GTAACCGAAAGGTCTTAC ((((((....)))..))), in series [1], the Tm stood at 30.6 °C. Further, the folding enthalpy in series [2] was -11.6 kcal/mol.
Consider GATCTAGTTTTAGATC ((((((....)))))), for which, in series [1], the Tm was 42.3 °C. The folding enthalpy in series [2] is -32.3 kcal/mol.
For GCGAACGAAAGTTAACGC ((((((....)))..))), in that order: 44.6 °C and -20.6 kcal/mol.
Taken in the same sequence, the figures for GATCCTAAGCAGGATC ((((((....)))))) were 52.9 °C and -29.9 kcal/mol.
In the case of GATCGCAAGGGCGATC ((((((....)))))), in series [1], the Tm amounted to 68 °C. The folding enthalpy in series [2] is -29.3 kcal/mol.
Taken in the same sequence, the figures for GTGAACGAAAGTTTTCAC ((((((....)))..))) were 31.1 °C and -15.6 kcal/mol.
For GGCCGCGAAAGCGGAGCC ((((((....)))..))), in that order: 53.9 °C and -13.4 kcal/mol.
In the case of GCAACAACGAAAGTTTGC (((..(((....)))))), the Tm in series [1] was determined as 36.1 °C. In addition, the folding enthalpy in series [2] was -25 kcal/mol.
Taken in the same sequence, the figures for GCCCCTACGAAAGTAGGC (((..(((....)))))) were 36.7 °C and -6.61 kcal/mol.
For the sequence GAGTTACGAAAGTACTC (((.(((....)))))), in series [1], the Tm worked out at 43.2 °C. Besides, the folding enthalpy in series [2] is -25.4 kcal/mol.
For GACCCGGGAAACCAGGTC ((((.((....)).)))), in that order: 45.8 °C and -27.5 kcal/mol.
Taken in the same sequence, the figures for GTGGATCGAAAGATCAC (((.(((....)))))) were 48.8 °C and -13.3 kcal/mol.
Taken in the same sequence, the figures for GTGGTACGAAAGTATCAC (((.(((....))).))) were 54.2 °C and -47.3 kcal/mol.
For GTCATCACGAAAGTGGAC (((..(((....)))))), in series [1], the Tm turned out to be 35.3 °C. In addition, the folding enthalpy in series [2] is -12.7 kcal/mol.
Taken in the same sequence, the figures for GATCTCTTAAGAGATC ((((((....)))))) were 54.2 °C and -37.3 kcal/mol.
For GATCACCTCCGTGATC ((((((....)))))), in that order: 55 °C and -32.5 kcal/mol.
Taken in the same sequence, the figures for GATCAACTACTTGATC ((((((....)))))) were 41.8 °C and -32.5 kcal/mol.
For the sequence GCCTTGCGAAAGCCGGGC (((..((....))..))), in series [1], the Tm was determined as 55.1 °C. The folding enthalpy in series [2] is -19.9 kcal/mol.
For GAGTACGAAAGTATTCTC ((((((....)))..))), in that order: 42.6 °C and -27.4 kcal/mol.
For the sequence GATCAGACATCTGATC ((((((....)))))), in series [1], the Tm came out at 48.2 °C. The folding enthalpy in series [2] was -39.6 kcal/mol.
Taken in the same sequence, the figures for GATCCTGTTAGGATC ((((((...)))))) were 55.4 °C and -38.1 kcal/mol.
For GGAGGTGCGAAAGCATCC (((..(((....)))))), in that order: 39.3 °C and -11.6 kcal/mol.
As to GTTCCAGAAATGGAAC ((((((....)))))), the Tm in series [1] is 53.4 °C. For the same sequence, the folding enthalpy in series [2] was -32.2 kcal/mol.
As for GACTGCGAAAGCATTGTC ((((((....)))..))), the Tm in series [1] came out at 42 °C. Besides, the folding enthalpy in series [2] was -10.4 kcal/mol.
On to GGAGACGAAAGTCGTCC ((((((....))).))), for which the Tm in series [1] was found to be 49.5 °C. Also, the folding enthalpy in series [2] is -14.3 kcal/mol.
Taken in the same sequence, the figures for GATCCTGTACAGGATC ((((((....)))))) were 60.2 °C and -40.7 kcal/mol.
For GGGATCGAAAGATACCC ((((((....))).))), in that order: 51.6 °C and -21.2 kcal/mol.
For GCATTTGGAAACAAACGC ((.((((....)))).)), in that order: 37.2 °C and -30.1 kcal/mol.
Regarding GGTGGCGAAAGCCGTACC ((((((....)))..))), the Tm in series [1] was 44.7 °C. For the same sequence, the folding enthalpy in series [2] was -13.3 kcal/mol.
In the case of GACAGCGGAAACACTGTC (((((.(....).))))), in series [1], the Tm worked out at 46.6 °C. The folding enthalpy in series [2] was -33.4 kcal/mol.
For GCCTGGCGAAAGCTACGC ((.(.((....)).).)), in that order: 37.8 °C and -6.66 kcal/mol.
For GGGTAGGGAAACCTGCTC (.(.(((....))).).), in that order: 36.5 °C and -14.8 kcal/mol.
For GATCCAGTATGGATC ((((((...)))))), in that order: 60.1 °C and -39.8 kcal/mol.
In the case of GCAGCGGGAAACCGTTGC (((.(((....))).))), the Tm in series [1] was 57.9 °C. Also, the folding enthalpy in series [2] is -39.4 kcal/mol.
Taken in the same sequence, the figures for GCGCAGGGAAACCCGCGC ((((.((....)).)))) were 66.8 °C and -34 kcal/mol.
